In data set [1] the test system is substrate-binding domain of Siah. Conditions: ref House et al., 2003, 2006; cited from earlier work.
A further data set concerns Siah1 T156C. Kind of data set: MALDI-TOF MS of covalent modification, Siah1 T156C. Conditions: protein incubated with peptide in 0.5x PBS (Figure 2d). In kind it is binding. Put shortly: (§1)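 Siah1 residues 81-282 (wild type or T156C mutant) from pET15b expression, incubated with peptide in 0.5x PBS. Equal volumes of sample and sinapic acid matrix (20 mg/ml in 50% acetonitrile-0.1% TFA) were co-crystallised on target and air-dried 5 min. Controls were buffer-only and protein spectra. Peaks were picked by centroid mass find (S/N threshold 5, peak width 40 m/z, 80% height, Top Hat baseline subtraction).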

A further data set has as its system wt Siah1. Kind of data set: MALDI-TOF MS of covalent modification, wt Siah1. In kind it is binding. The following applies: protein incubated with peptide in 0.5x PBS (Figures 2e, 3d). In a few lines:
as §1

Another data set has as its system T156C Siah1. Kind of data set: X-ray crystal structure of BI-117C3/T156C Siah1 complex. In kind it is binding. Conditions: crystal structure at 2.8 Å, judged by refined atomic B-factors. In a few lines:
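Siah1 residues 81–282 with T156C mutation, purified by a published method, mixed with 2-fold excess test peptide at 4 °C for 16–18 h. Doubly peptide-bound dimer isolated by anion exchange. Sitting-drop vapour-diffusion crystals grown over 60–65% MPD, 100 mM N,N-bis(2-hydroxyethyl)glycine pH 9.0. Synchrotron data; molecular replacement using a refined covalent peptide–Siah1 dimer as search model.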

Data set [2] deals with T1, his6-Siah1 (aa 81-282) (Homo sapiens, UniProt Q8IUQ4).
T1 sequence (Q8IUQ4 81-282): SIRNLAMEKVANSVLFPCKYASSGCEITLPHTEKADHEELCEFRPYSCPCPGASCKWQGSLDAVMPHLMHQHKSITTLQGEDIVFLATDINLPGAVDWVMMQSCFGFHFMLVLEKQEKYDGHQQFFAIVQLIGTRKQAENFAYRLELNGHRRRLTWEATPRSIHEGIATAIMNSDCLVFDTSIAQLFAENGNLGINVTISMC
The experiment in a line: DELFIA displacement of biotin-PHYL, wild type Siah. In kind it is binding.

In data set [3] the target is T2, his6-Siah1 T156C (aa 81-282) (Homo sapiens, UniProt Q8IUQ4, T156C).
T2 sequence (Q8IUQ4 81-282 T156C): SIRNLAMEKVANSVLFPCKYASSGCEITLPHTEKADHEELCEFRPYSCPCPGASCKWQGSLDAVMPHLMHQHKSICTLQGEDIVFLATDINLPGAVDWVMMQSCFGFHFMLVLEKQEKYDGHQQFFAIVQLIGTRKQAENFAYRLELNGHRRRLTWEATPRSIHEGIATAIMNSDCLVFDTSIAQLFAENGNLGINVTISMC
The experiment in a line: DELFIA displacement of biotin-PHYL, mutant T156C Siah. In kind it is binding.

Data set [4] addresses T3, his6-Siah1 (aa 81-282) (UniProt Q8IUQ4 81-282).
T3 sequence (looked up): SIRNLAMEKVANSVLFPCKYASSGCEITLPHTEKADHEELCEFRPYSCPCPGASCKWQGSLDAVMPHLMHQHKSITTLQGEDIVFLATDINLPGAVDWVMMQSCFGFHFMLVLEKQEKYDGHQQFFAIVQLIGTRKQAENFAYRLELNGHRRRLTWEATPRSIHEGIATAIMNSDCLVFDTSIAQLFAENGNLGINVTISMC
The experiment in a line: DELFIA displacement assay.

Data set [5] concerns the target T4, his6-Siah1 T156C (aa 81-282) (UniProt Q8IUQ4 81-282, T156C).
T4 sequence (looked up): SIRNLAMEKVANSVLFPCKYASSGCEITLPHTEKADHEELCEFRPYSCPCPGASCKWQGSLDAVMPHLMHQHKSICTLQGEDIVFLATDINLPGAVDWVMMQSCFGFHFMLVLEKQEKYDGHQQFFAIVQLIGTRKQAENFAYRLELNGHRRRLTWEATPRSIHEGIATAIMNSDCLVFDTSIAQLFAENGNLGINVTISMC
The experiment in a line: DELFIA displacement assay.

The data set “crystal structure” deals with the molecule itself. The experiment in a line: crystal structure.
For data set [6], the target named is T4, his6-Siah1 T156C (aa 81-282). Kind of data set: DELFIA displacement assay. The source holds these as a separate data set.

For orientation: IC50 means the concentration at which inhibition is half-maximal. Read a high IC50 as a need for much substance.

Square brackets hold non-standard residues; d marks the D form. Ends that are not written are not given here. Peptide text beside a SMILES is read from it. * marks the point of attachment. Biotin = O=C1N[C@H]2[C@H](CS[C@H]2CCCCC(=O)*)N1; lc = a hydrocarbon chain of 6 methylene groups; Abu = CC[C@H](N)C(=O)O; Dap = NC[C@H](N)C(=O)O; Acryloyl = C=CC(=O)*

In the case of Ac-QQERTKLRPVAMVRPTVRVQPQL-NH2 [PHYL], the “Affinity for the substrate-binding domain of Siah” value in data set [1] is on record as “low micromolar affinity”. For `C=CC(=O)NC[C@H](NC(=O)[C@@H](NC(=O)[C@@H]1CCCN1C(=O)[C@H](CCCNC(=N)N)NC(=O)[C@H](CC(C)C)NC(=O)[C@H](CCCCN)NC(C)=O)C(C)C)C(=O)N[C@@H](CCSC)C(=O)N[C@H](C(=O)N[C@@H](CCCNC(=N)N)C(=O)N1CCC[C@H]1C(=O)N[C@@H](Cc1c[nH]c2ccccc12)C(=O)N[C@H](C(=O)N[C@@H](CCCNC(=N)N)C(N)=O)C(C)C)C(C)C` [BI-117C3] (Ac-KLRPV[Dap](Acryloyl)MVRPWVR-NH2), the “Covalent modification of Siah1 T156C by MALDI-TOF mass spectrometry” value in the data set on Siah1 T156C is given as “expected mass increase”. Also, the “Covalent modification of wt Siah1 by MALDI-TOF mass spectrometry” value with wt Siah1 is “unable to covalently modify wt Siah1”. For the same molecule, the “Efficiency of covalent thioether bond formation to Cys156” value in the data set on T156C Siah1 is on record as ~ 100%. On his6-Siah1 (aa 81-282) [2], “Ac-RQIKIWFQNRRMKWKKPPPPPPPPPPQQERTKLRPVAMVRPTVRVQPQL-NH2 [PEN-P10-PHYL, reference compound]” showed an IC50 of 1000 nM. Take `C=CC(=O)NCCCC[C@H](NC(=O)[C@@H]1CCCN1C(=O)[C@H](CCCNC(=N)N)NC(=O)[C@@H](NC(=O)[C@H](CCSC)NC(=O)[C@H](C)NC(=O)[C@@H](NC(=O)[C@@H]1CCCN1C(=O)[C@H](CCCNC(=N)N)NC(=O)[C@H](CC(C)C)NC(=O)[C@H](CCCCN)NC(C)=O)C(C)C)C(C)C)C(=O)N[C@H](C(=O)N[C@@H](CCCNC(=N)N)C(N)=O)C(C)C` [BI-107F7] (Ac-KLRPVAMVRPK(Acryloyl)VR-NH2): in the data set on wt Siah1, the “Covalent modification of wt Siah1 by MALDI-TOF mass spectrometry” value is reported as “confirmed the formation of the covalent complex”. For the molecule Ac-KLRPVAMVRPTVR-NH2 [BI-107D1], the IC50 (on his6-Siah1 (aa 81-282) [2]; in data set [3]) was 1000 nM each time.

As for Ac-KLRPVAMVRPK(Acryloyl)VR-NH2 [BI-107F7 (Ac-KLRPVAMVRPαVR-NH2)], the IC50 in the data set with his6-Siah1 (aa 81-282) [4] amounted to 100 nM. For the molecule Ac-KLRPVAMVRPTVR-NH2 [BI-107D1 (Ac-KLRPVAMVRPTVR-NH2)], the IC50 (with his6-Siah1 (aa 81-282) [4]; in [5]) was 1000 nM each time. Regarding Ac-KLRPVAMVRPWVR-NH2 [BI-107F1 (Ac-KLRPVAMVRPWVR-NH2)], the half-maximal inhibitory concentration (IC50) in data set [5] turned out to be 400 nM. Consider Ac-KLRPVAMVRPMVR-NH2 [BI-107E12 (Ac-KLRPVAMVRPMVR-NH2)], for which, in data set [5], the IC50 stood at 900 nM.

B1: BI-117C3 (Ac-KLRPVδMVRPWVR-NH2) (peptide)
chain: Ac-KLRPV[Dap](Acryloyl)MVRPWVR-NH2
SMILES: C=CC(=O)NC[C@H](NC(=O)[C@@H](NC(=O)[C@@H]1CCCN1C(=O)[C@H](CCCNC(=N)N)NC(=O)[C@H](CC(C)C)NC(=O)[C@H](CCCCN)NC(C)=O)C(C)C)C(=O)N[C@@H](CCSC)C(=O)N[C@H](C(=O)N[C@@H](CCCNC(=N)N)C(=O)N1CCC[C@H]1C(=O)N[C@@H](Cc1c[nH]c2ccccc12)C(=O)N[C@H](C(=O)N[C@@H](CCCNC(=N)N)C(N)=O)C(C)C)C(C)C
As for B1, the IC50 with his6-Siah1 (aa 81-282) [4] is more than 100000 nM; in data set [5] it was 6 nM.

B2: Siah1 81-282 (wild-type) (domain or fragment, UniProt Q8IUQ4 81-282, looked up)
chain: SIRNLAMEKVANSVLFPCKYASSGCEITLPHTEKADHEELCEFRPYSCPCPGASCKWQGSLDAVMPHLMHQHKSITTLQGEDIVFLATDINLPGAVDWVMMQSCFGFHFMLVLEKQEKYDGHQQFFAIVQLIGTRKQAENFAYRLELNGHRRRLTWEATPRSIHEGIATAIMNSDCLVFDTSIAQLFAENGNLGINVTISMC
On to B2, for which the binding result in the data set “crystal structure” was “binds”.

B3: Siah1 81-282 (T156C mutant), for crystallographic studies (domain or fragment, UniProt Q8IUQ4 81-282, looked up)
chain: SIRNLAMEKVANSVLFPCKYASSGCEITLPHTEKADHEELCEFRPYSCPCPGASCKWQGSLDAVMPHLMHQHKSICTLQGEDIVFLATDINLPGAVDWVMMQSCFGFHFMLVLEKQEKYDGHQQFFAIVQLIGTRKQAENFAYRLELNGHRRRLTWEATPRSIHEGIATAIMNSDCLVFDTSIAQLFAENGNLGINVTISMC
Turning to B3, in “crystal structure”, the binding result was “binds”. For the molecule Ac-QQERTKLRPVAMVRPTVRVQPQL-NH2 [PHYL (Ac-QQERTKLRPVAMVRPTVRVQPQL-NH2)], the IC50 in the data set with his6-Siah1 (aa 81-282) [4] came to 500 nM. In the case of Ac-KLRPV[Abu]MVRPTVR-NH2 [BI-107E1 (Ac-KLRPVεMVRPTVR-NH2)], the IC50 (with his6-Siah1 (aa 81-282) [4]; in data set [5]) was 2000 nM in each case.

Consider {Biotin-lc}-QQERTKLRPVAMVRPTVRVQPQL [biotin-PHYL (biotin-lc-QQERTKLRPVAMVRPTVRVQPQL)], for which the binding result in [6] was “binds”.

Values taken from PMC3763817 (Chemistry & biology, 2013).
